# According to PMC9890135 (Molecular Cancer Therapeutics, 2022):
# How the values were obtained:
# MER = target: T1, MER (Homo sapiens, UniProt Q12866); experiment: Inhibition of receptor phosphorylation, ELISA, MERTK-transfected 293A cells; format: cell-based
# T1 sequence (Q12866 21-999): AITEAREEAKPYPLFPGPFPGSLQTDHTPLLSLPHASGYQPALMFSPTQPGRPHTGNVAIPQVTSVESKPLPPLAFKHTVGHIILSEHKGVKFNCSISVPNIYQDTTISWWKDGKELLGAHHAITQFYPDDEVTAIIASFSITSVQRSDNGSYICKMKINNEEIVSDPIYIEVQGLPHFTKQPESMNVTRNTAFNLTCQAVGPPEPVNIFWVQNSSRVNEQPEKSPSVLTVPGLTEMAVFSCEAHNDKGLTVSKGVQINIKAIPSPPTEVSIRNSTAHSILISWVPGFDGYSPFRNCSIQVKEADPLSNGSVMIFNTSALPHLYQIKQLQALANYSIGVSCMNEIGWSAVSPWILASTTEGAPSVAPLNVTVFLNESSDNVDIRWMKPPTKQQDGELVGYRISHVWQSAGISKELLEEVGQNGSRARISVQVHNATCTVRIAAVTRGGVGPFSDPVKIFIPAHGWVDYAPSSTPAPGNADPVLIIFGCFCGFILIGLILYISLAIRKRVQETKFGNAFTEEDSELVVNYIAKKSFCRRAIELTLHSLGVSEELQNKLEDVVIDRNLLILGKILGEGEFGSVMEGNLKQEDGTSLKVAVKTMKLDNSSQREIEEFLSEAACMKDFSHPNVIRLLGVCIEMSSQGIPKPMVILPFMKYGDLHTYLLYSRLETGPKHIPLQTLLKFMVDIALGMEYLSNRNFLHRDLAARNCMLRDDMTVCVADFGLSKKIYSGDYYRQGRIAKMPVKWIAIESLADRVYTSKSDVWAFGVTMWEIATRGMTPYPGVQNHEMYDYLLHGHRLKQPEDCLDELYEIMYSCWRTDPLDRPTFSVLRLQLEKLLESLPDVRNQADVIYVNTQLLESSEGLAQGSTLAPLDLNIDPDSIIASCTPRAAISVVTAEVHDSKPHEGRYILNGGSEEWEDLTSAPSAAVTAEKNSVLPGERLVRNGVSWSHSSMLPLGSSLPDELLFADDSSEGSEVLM
# peripheral leukocytes = experiment: Peripheral immunocytes by flow cytometry in MC38 tumor-bearing mice; format: in vivo; conditions: 7 days, XL092 30 mg/kg
# Method in brief: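 Female C57BL/6 mice (5–6 weeks) inoculated s.c. with 1 × 10^6 MC38 cells, randomised at ~200 mm3. […] single-cell suspensions surface-stained with a lineage panel plus fixable viability dye. Medians compared by Mann–Whitney U.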
# NCI-H441 tumors = experiment: NCI-H441 xenograft tumor growth; format: in vivo, mice; conditions: 21 days, oral
# Method in brief: (§1)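 Human tumour cells inoculated into the rear flank. Mice randomised at mean volumes of ~200 mm3 (Hs 746T), ~120 mm3 (MDA-MB-231), ~100 mm3 (NCI-H441) or ~90 mm3 (SNU-5). Oral gavage once daily with test compound or vehicle. Tumour volume and body weight measured at least twice weekly. […], using mean volumes at extraction and dosing start.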
# [1] = Plasma protein binding, rapid equilibrium dialysis; format: in vitro ADME; conditions: mouse
# Method in brief: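 Rapid equilibrium dialysis against PBS at 10 μmol/L test compound, 16 h incubation, in triplicate.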
# SNU-5 tumors = experiment: SNU-5 xenograft tumor growth; format: in vivo, mice; conditions: 14 days, oral
# Method in brief: as §1
# MDA-MB-231 tumors = experiment: MDA-MB-231 xenograft tumor growth; format: in vivo, mice; conditions: 14 days, oral
# Method in brief: as §1
# [2] = humans; preliminary phase I data (NCT03845166); cited from earlier work
# AXL = target: T2, AXL (Homo sapiens, UniProt P30530); experiment: AXL phosphorylation in Hs 746T tumors in vivo; design: species or system mice
# T2 sequence (P30530 26-894): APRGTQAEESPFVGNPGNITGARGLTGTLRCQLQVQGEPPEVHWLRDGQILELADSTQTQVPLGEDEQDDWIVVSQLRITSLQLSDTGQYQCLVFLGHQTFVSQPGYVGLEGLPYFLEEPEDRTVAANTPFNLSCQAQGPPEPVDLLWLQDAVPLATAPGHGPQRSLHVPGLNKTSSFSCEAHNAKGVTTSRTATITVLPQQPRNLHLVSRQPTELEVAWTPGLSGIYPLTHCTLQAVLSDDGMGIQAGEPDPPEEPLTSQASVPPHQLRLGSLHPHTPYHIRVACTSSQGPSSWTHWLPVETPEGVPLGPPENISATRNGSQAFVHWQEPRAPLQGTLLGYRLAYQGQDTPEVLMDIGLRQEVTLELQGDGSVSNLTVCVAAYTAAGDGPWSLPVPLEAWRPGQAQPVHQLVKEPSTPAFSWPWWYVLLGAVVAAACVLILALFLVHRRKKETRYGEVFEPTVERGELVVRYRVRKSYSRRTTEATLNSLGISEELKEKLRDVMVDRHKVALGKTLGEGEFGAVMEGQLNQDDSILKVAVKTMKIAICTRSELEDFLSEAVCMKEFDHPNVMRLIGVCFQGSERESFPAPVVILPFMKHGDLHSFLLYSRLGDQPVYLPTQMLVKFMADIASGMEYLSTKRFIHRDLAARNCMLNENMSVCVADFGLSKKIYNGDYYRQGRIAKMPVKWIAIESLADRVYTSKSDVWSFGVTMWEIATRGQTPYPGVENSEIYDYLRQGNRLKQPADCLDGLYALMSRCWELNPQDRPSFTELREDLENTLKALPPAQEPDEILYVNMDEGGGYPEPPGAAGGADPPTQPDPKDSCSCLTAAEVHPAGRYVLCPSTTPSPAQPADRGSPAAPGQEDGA
# Method in brief: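 Hs 746T xenograft mice received single oral doses (30 or 100 mg/kg) or vehicle, n = 6/group. […] Tumour pAXL/AXL ratio reported as mean ± SEM, Mann–Whitney U test. Duration study: 100 mg/kg group sampled every 12 h up to 48 h.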
# [3] = system: human xenograft murine models; experiment: Murine xenograft models overall; format: in vivo, mice; conditions: after 14 days of daily 10 mg/kg treatments
# Method in brief: as §1
# MET = MET (Homo sapiens, UniProt P08581); experiment: Inhibition of receptor phosphorylation, ELISA, PC-3 cells/HGF; format: cell-based
# Chain of MET (P08581 25-1390): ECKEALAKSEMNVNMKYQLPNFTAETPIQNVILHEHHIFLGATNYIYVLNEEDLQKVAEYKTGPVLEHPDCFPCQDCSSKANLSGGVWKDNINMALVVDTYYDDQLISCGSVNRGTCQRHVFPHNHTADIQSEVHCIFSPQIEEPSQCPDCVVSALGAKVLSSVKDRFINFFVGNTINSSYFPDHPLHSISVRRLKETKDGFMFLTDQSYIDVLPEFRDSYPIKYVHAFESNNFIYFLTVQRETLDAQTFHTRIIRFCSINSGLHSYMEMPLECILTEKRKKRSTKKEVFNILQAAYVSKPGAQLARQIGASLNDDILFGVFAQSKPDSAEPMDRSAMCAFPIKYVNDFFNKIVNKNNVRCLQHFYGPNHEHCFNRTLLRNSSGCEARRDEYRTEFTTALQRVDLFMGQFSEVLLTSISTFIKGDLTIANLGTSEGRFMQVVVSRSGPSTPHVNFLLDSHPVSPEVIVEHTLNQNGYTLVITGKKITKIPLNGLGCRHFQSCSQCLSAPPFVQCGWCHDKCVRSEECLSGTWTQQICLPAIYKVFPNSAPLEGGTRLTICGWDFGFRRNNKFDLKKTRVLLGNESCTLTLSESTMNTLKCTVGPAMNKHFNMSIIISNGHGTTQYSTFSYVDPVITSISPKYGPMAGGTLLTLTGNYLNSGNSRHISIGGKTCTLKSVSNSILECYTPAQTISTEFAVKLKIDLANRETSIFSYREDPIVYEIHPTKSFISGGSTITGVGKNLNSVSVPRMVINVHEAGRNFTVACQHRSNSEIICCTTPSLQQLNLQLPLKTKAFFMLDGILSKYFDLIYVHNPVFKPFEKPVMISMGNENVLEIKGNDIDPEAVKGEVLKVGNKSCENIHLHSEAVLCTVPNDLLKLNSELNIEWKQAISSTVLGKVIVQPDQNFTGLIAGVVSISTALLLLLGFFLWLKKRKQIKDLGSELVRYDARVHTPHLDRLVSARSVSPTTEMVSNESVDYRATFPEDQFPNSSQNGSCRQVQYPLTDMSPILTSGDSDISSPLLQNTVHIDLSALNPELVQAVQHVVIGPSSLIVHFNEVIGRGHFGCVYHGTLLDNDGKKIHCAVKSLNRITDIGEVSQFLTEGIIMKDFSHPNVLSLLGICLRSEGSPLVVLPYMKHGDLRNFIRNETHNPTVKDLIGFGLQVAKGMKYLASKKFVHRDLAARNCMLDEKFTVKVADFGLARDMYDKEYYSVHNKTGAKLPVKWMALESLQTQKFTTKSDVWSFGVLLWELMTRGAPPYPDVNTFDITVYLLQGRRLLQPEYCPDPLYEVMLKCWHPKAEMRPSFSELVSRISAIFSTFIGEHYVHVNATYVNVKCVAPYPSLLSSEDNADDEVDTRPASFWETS
smiles,measurement,setting,value
CNC(=O)c1cc2c(Oc3ccc(NC(=O)C4(C(=O)Nc5ccc(F)cc5)CC4)cc3)ccnc2cc1OC [XL092],IC50,MER,6.01 ± 1.56 nM
same,peripheral CD4+ T cells relative to vehicle,peripheral leukocytes,significant increases
same,peripheral B cells relative to vehicle,peripheral leukocytes; antibodies 5 mg/kg,significant increases
same,peripheral myeloid cells relative to vehicle,peripheral leukocytes; antibodies 5 mg/kg,significant decreases
same,Tumor growth inhibition,NCI-H441 tumors; 1 mg/kg/day,68.3%
same,Tumor regression (%),NCI-H441 tumors; 3 mg/kg/day,5.6%
same,Tumor regression (%),NCI-H441 tumors; 10 mg/kg/day,67.7%
same,Tumor regression (%),NCI-H441 tumors; 30 mg/kg/day,72.1%
same,Tumor regression (%),NCI-H441 tumors; 60 mg/kg/day,86.1%
same,"fraction unbound at 16 h, 10 μmol/L",[1],0.003
same,Tumor growth inhibition,SNU-5 tumors; 3 mg/kg/day,54.2%
same,Tumor growth inhibition,SNU-5 tumors; 10 mg/kg/day,94.7%
same,Tumor growth inhibition,MDA-MB-231 tumors; 3 mg/kg/day,73.6%
same,Tumor growth inhibition,MDA-MB-231 tumors; 10 mg/kg/day,78.6%
same,half-life,[2],approximately 24 hours
same,duration of inhibition of AXL phosphorylation,"AXL; Hs 746T model, single dose of 100 mg/kg",approximately 24 hours
same,tumor AXL phosphorylation relative to vehicle,"AXL; Hs 746T xenograft, single oral doses 30 or 100 mg/kg, P < 0.01",significant decrease
same,TGI (summary over several models),[3],≥ 70%
same,IC50,MET,11.9 ± 1.55 nM
